Source: ChEMBL document CHEMBL1126655, “Synthesis and antiviral activity of novel isonucleoside analogs” (J Med Chem, 1993)

Columns and labels:
Human betaherpesvirus 5 = assay: Antiviral activity against Human cytomegalovirus (AD169 strain); format: functional; settings: read-out: ID50 (the source's name)
Summary of the method: (§1)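 WI-38 monolayers were infected, with virus adsorbed for 1–2 h. They were then overlaid with EMEM maintenance medium (1% carboxymethyl cellulose, 2.5% FBS) containing duplicate drug dilutions. Monolayers were stained after 4–6 days at 37 °C. ID50 was taken as the concentration giving 50% plaque reduction versus virus controls. Titrations were done in duplicate.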

Human alphaherpesvirus 1 [1] = assay: Antiviral activity against Herpes simplex virus-1 (Schooler strain); format: functional; settings: read-out: ID50 (the source's name); summary of the method: as §1
Human alphaherpesvirus 3 = assay: Antiviral activity against Varicella zoster virus (Ellen strain); format: functional; settings: read-out: ID50 (the source's name); summary of the method: as §1
Human alphaherpesvirus 1 [2] = assay: Antiviral activity against Herpes simplex virus-1 (Schooler); format: functional; settings: read-out: ID50 (the source's name); summary of the method: as §1
Human alphaherpesvirus 2 = assay: Antiviral activity against Herpes simplex virus-2 (thymidine kinase deficient strains isolated as BVaraU resistant mutants of HSV-1 (KOS)); format: functional; settings: read-out: ID50 (the source's name)
[3] = Antiviral activity against Herpes simplex virus-1 (KOS strain); format: functional; settings: Human alphaherpesvirus 1; read-out: ID50 (the source's name); summary of the method: as §1
Human alphaherpesvirus 1 [4] = assay: Antiviral activity against Herpes simplex virus-1 (thymidine kinase deficient strains isolated as BVaraU resistant mutants of HSV-1 (KOS)); format: functional; settings: read-out: ID50 (the source's name); summary of the method: as §1
Mus musculus [5] = assay: Protective dose against Herpes simplex virus type type -1 infection in mice at 200 mg/kg; format: functional; settings: read-out: PD50
Summary of the method: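 Female Swiss-Webster mice (20–23 g), 10 per group, infected intraperitoneally with 10^3 PFU HSV-1 strain Schooler (Vero freeze-thaw extract) in 0.3% BSA-PBS. Subcutaneous dosing in PBS twice daily from 1 h postinfection for 5 days, 12.5–200 mg/kg/day. Survival scored over 21 days; PD50 from survival by probit analysis.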

Mus musculus [6] = assay: Protective dose against Herpes simplex virus type type -2 infection in mice at 200 mg/kg; format: functional; settings: read-out: PD50
Summary of the method: (§2)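 Female Swiss-Webster mice (20–23 g), 10 per group, infected intraperitoneally with 10^6 PFU HSV-2 strain Curtis (Vero freeze-thaw extract) in 0.3% BSA-PBS. Drug given subcutaneously in PBS twice daily from 1 h postinfection for 5 days, doses 12.5–200 mg/kg/day. Survival followed 21 days; PD50 by probit analysis; mean day of death by Student's t-test versus placebo.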

WI-38 [7] = assay: Tested for growth inhibition againstWI-38 cells; format: functional; settings: Homo sapiens, read-out: ID50 (the source's name)
Summary of the method: (§3)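 WI-38 cells seeded at 1.2 × 10^6 per well, incubated overnight at 37 °C, then refed with growth medium (EMEM, 10% FBS) holding serial drug dilutions or none, for 3 more days at 37 °C. Quadruplicate cultures per concentration trypsinized and counted daily for viable cells by trypan blue exclusion.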

Vaccinia virus = assay: Antiviral activity against vaccinia virus (CL strain); format: functional; settings: Orthopoxvirus vaccinia; read-out: ID50 (the source's name)
Mus musculus [8] = assay: Number of survivors against Herpes simplex virus type-1 infection in mice at 100 mg/kg/day out of total 10 tested; format: functional
Summary of the method: (§4)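 Female Swiss-Webster mice (20–23 g, 10 per group) were infected ip with 10^3 PFU HSV-1 Schooler in 0.3% BSA-PBS. Drug was given sc twice daily in PBS, starting 1 h postinfection, for 5 days. Survival was followed for 21 days. Mean day of death of dead animals was compared with placebo-treated infected controls by Student's t-test.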

Mus musculus [9] = assay: Number of survivors against Herpes simplex virus type-1 infection in mice at 150 mg/kg/day out of total 10 tested; format: ADME, organism-based; settings: in vivo; summary of the method: as §4
Mus musculus [10] = assay: Number of survivors against Herpes simplex virus type-1 infection in mice at 200 mg/kg/day out of total 10 tested; format: functional; summary of the method: as §4
Mus musculus [11] = assay: Number of survivors against Herpes simplex virus type-1 infection in mice at 25 mg/kg/day out of total 10 tested; format: functional; summary of the method: as §4
Mus musculus [12] = assay: Number of survivors against Herpes simplex virus type-2 infection in mice at 100 mg/kg/day out of total 10 tested; format: functional
Summary of the method: (§5)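 Female Swiss-Webster mice (20–23 g, 10 per group) were infected ip with 10^6 PFU HSV-2 Curtis in 0.3% BSA-PBS. Dosing was sc twice daily in PBS from 1 h postinfection for 5 days. Survival was recorded over 21 days. Mean day of death was computed for dead mice and compared with placebo-treated infected controls by Student's t-test.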

Mus musculus [13] = assay: Number of survivors against Herpes simplex virus type-2 infection in mice at 12.5 mg/kg/day out of total 10 tested; format: functional; summary of the method: as §5
Mus musculus [14] = assay: Number of survivors against Herpes simplex virus type-2 infection in mice at 200 mg/kg/day out of total 10 tested; format: functional; summary of the method: as §5
Mus musculus [15] = assay: Number of survivors against Herpes simplex virus type-2 infection in mice at 25 mg/kg/day out of total 10 tested; format: functional; summary of the method: as §2
Mus musculus [16] = assay: Day of death in lethal test against herpes simplex virus type-1 at 100 mg/kg/day; format: ADME, organism-based; settings: in vivo; summary of the method: as §4
Mus musculus [17] = assay: Day of death in lethal test against herpes simplex virus type-1 at 12.5 mg/kg/day; format: ADME, organism-based; settings: in vivo; summary of the method: as §4
Mus musculus [18] = assay: Day of death in lethal test against herpes simplex virus type-1 at 150 mg/kg/day; format: functional; summary of the method: as §4
Mus musculus [19] = assay: Day of death in lethal test against herpes simplex virus type-1 at 50 mg/kg/day; format: ADME, organism-based; settings: in vivo; summary of the method: as §4
Mus musculus [20] = assay: Day of death in lethal test against herpes simplex virus type-2 at 100 mg/kg/day; format: ADME, organism-based; settings: in vivo; summary of the method: as §5
Mus musculus [21] = assay: Day of death in lethal test against herpes simplex virus type-2 at 12.5 mg/kg/day; format: ADME, organism-based; settings: in vivo; summary of the method: as §5
Mus musculus [22] = assay: Day of death in lethal test against herpes simplex virus type-2 at 25 mg/kg/day; format: ADME, organism-based; settings: in vivo; summary of the method: as §5
Mus musculus [23] = assay: Day of death in lethal test against herpes simplex virus type-2 at 50 mg/kg/day; format: ADME, organism-based; settings: in vivo; summary of the method: as §5
Mus musculus [24] = assay: Day of death in lethal test against herpes simplex virus type-1 at 25 mg/kg/day; format: ADME, organism-based; settings: in vivo; summary of the method: as §4
WI-38 [25] = assay: Tested for growth inhibition against WI-38 cells; format: functional; settings: Homo sapiens, read-out: ID50 (the source's name); summary of the method: as §3

O=c1[nH]c(=O)n([C@@H]2CO[C@H](CO)[C@H]2CO)cc1I
IC50 (Human betaherpesvirus 5): > 270 µM | IC50 (Human alphaherpesvirus 1 [1]): 140 µM | IC50 (Human alphaherpesvirus 3): 70 µM

Nc1nc(O)c2ncn([C@@H]3CO[C@H](CO)[C@H]3CO)c2n1
IC50 (Human betaherpesvirus 5): > 360 µM | IC50 (Human alphaherpesvirus 1 [2]): 18 µM | IC50 (Human alphaherpesvirus 2): 180 µM | IC50 [3]: 7 µM | IC50 (Human alphaherpesvirus 1 [4]): 180 µM | ED50 (Mus musculus [5]): 84 mg/kg/day | ED50 (Mus musculus [6]): 52 mg/kg/day | IC50 (WI-38 [7]): > 700 µM | IC50 (Vaccinia virus): > 360 µM | IC50 (Human alphaherpesvirus 3): 40 µM | No. of survivors (Mus musculus [8]): 6 | No. of survivors (Mus musculus [9]): 7 | No. of survivors (Mus musculus [10]): 9 | No. of survivors (Mus musculus [11]): 2 | No. of survivors (Mus musculus [12]): 6 | No. of survivors (Mus musculus [13]): 0 | No. of survivors (Mus musculus [14]): 9 | No. of survivors (Mus musculus [15]): 6 | Mean day of death (Mus musculus [16]): 14.7 | Mean day of death (Mus musculus [17]): 9.6 | Mean day of death (Mus musculus [18]): 12.3 | Mean day of death (Mus musculus [19]): 10.1 | Mean day of death (Mus musculus [20]): 12.2 | Mean day of death (Mus musculus [21]): 10.3 | Mean day of death (Mus musculus [22]): 12.5 | Mean day of death (Mus musculus [23]): 10.9 | Mean day of death (Mus musculus [24]): 9.1

Nc1nc(=O)n([C@@H]2CO[C@H](CO)[C@H]2CO)cc1I
IC50 (Human betaherpesvirus 5): > 270 µM | IC50 (Human alphaherpesvirus 1 [1]): 140 µM | IC50 (Human alphaherpesvirus 3): 14 µM

Nc1ncnc2c1ncn2[C@@H]1CO[C@H](CO)[C@H]1CO
IC50 (Human betaherpesvirus 5): 4 µM | IC50 (Human alphaherpesvirus 2): 4 µM | IC50 [3]: 4 µM | IC50 (Human alphaherpesvirus 1 [1]): 8 µM | IC50 (Human alphaherpesvirus 1 [4]): 8 µM | IC50 (WI-38 [25]): 90 µM | IC50 (Vaccinia virus): 20 µM | IC50 (Human alphaherpesvirus 3): 4 µM

Cc1cn([C@@H]2CO[C@H](CO)[C@H]2CO)c(=O)[nH]c1=O
IC50 (Human betaherpesvirus 5): > 400 µM | IC50 [3]: 8 µM | IC50 (Human alphaherpesvirus 1 [1]): 4 µM | IC50 (Human alphaherpesvirus 1 [4]): > 400 µM | IC50 (Human alphaherpesvirus 3): 20 µM
